From ChEMBL document CHEMBL4765239, “Discovery of a Novel Highly Selective Histamine H4 Receptor Antagonist for the Treatment of Atopic Dermatitis” (J Med Chem, 2018)
pIC50: −log10 of the molar value. Activity calls are given as the source filed them. The calls are words filed in the database; no cut-off is given here.

How the values were obtained:
Mus musculus [1] = assay: Antiinflammatory activity in oxazolone-induced Balb/c mouse model of atopic dermatitis assessed as reduction of ear thickness at 50 mg/kg, po BID administered 30 mins prior to oxazolone challenge for 3 weeks and measured on day 27; type: functional, organism-based
Procedure, shortened: (§1)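 Female BALB/c mice (n=8), abdomen shaved. Sensitized on day 0 with topical 1% oxazolone (50 µL) in acetone/corn oil 4:1. From day 7, right ear challenged with 0.2% oxazolone (25 µL) 3 times weekly; left ear got vehicle. Oral dosing twice daily, 30 min before challenge, for 3 weeks. Scratching counted for 1 h after challenge on day 25. Ear thickness measured; ear fixed in 4% paraformaldehyde, 3 µm paraffin sections stained with H&E for epidermal thickness. Mean ± S.E.M., t-test.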

Histamine H3 receptor = Histamine H3 receptor (Homo sapiens, UniProt Q9Y5N1); assay: Displacement of [3H]-N-alpha-methylhistamine from recombinant human histamine H3 receptor after 60 mins by radiometric scintillation counting analysis
Histamine H3 receptor, sequence (Q9Y5N1 whole entry): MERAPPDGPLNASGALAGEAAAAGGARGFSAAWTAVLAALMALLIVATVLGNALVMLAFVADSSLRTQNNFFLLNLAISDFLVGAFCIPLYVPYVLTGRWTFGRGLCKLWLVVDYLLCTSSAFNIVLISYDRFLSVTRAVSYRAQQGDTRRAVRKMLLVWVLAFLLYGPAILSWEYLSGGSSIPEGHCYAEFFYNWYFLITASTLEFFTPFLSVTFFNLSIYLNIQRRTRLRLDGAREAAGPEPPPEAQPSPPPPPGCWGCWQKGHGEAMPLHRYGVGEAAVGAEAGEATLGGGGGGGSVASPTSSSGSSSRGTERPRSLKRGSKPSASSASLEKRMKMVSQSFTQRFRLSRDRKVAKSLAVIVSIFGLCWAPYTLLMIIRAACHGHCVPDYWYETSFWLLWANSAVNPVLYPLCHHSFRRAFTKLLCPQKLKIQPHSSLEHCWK

Mus musculus [2] = assay: Antiinflammatory activity in oxazolone-induced Balb/c mouse model of atopic dermatitis assessed as reduction of epidermal thicken in skin lesions at 50 mg/kg, po BID administered 30 mins prior to oxazolone challenge for 3 weeks by hematoxylin and eosin staining based histopathological analysis; type: functional, organism-based; procedure, shortened: as §1
Mus musculus [3] = assay: Anti-pruritus activity in oxazolone-induced Balb/c mouse model of atopic dermatitis assessed as reduction of scratching bouts at 50 mg/kg, po BID administered 30 mins prior to oxazolone challenge for 3 weeks and measured on day 25; type: functional, organism-based; procedure, shortened: as §1
[4] = Cmax in ICR mouse at 2 mg/kg, po measured upto 24 hrs by LC-MS/MS analysis; type: ADME, organism-based; set-up: route oral, dose 2 mg/kg, time <=24; conditions: in vivo
Procedure, shortened: (§2)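 Female ICR mice, n=3 per group, given test compound orally. Blood sampled at 0.5, 1, 2, 4, 7 and 24 h post dose; plasma levels quantified by LC-MS/MS. Parameters from non-compartmental analysis.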

[5] = Tmax in ICR mouse at 10 mg/kg, po measured upto 24 hrs by LC-MS/MS analysis; type: ADME, organism-based; conditions: in vivo; procedure, shortened: as §2
[6] = AUC (all) in ICR mouse at 10 mg/kg, po measured upto 24 hrs by LC-MS/MS analysis; type: ADME, organism-based; set-up: route oral, dose 10 mg/kg, time <=24; conditions: in vivo; procedure, shortened: as §2
Mus musculus [7] = assay: Antiinflammatory activity in oxazolone-induced Balb/c mouse model of atopic dermatitis assessed as reduction of hyperplasia at 50 mg/kg, po BID administered 30 mins prior to oxazolone challenge for 3 weeks by hematoxylin and eosin staining based histopathological analysis; type: functional, organism-based
Histamine H4 receptor [8] = target: Histamine H4 receptor (Homo sapiens, UniProt Q9H3N8); assay: Antagonist activity at recombinant human histamine H4 receptor expressed in CHO-K1 cells assessed as inhibition of R-alpha-methylhistamine induced stimulation of [35S]-GTPgammaS binding by scintillation proximity assay; type: functional, cell membranes, Cell membrane
Procedure, shortened: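 Functional [35S]GTPγS binding on recombinant human H4R. Antagonism was measured against the reference agonist R-α-methylhistamine, with JNJ10191584 as the reference antagonist. Run by a contract lab.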

[9] = target: Histamine H1 receptor (Homo sapiens) (UniProt P35367); assay: Displacement of [3H]pyrilamine from recombinant human histamine H1 receptor after 60 mins by scintillation counting analysis
Histamine H1 receptor (Homo sapiens), sequence (P35367 whole entry): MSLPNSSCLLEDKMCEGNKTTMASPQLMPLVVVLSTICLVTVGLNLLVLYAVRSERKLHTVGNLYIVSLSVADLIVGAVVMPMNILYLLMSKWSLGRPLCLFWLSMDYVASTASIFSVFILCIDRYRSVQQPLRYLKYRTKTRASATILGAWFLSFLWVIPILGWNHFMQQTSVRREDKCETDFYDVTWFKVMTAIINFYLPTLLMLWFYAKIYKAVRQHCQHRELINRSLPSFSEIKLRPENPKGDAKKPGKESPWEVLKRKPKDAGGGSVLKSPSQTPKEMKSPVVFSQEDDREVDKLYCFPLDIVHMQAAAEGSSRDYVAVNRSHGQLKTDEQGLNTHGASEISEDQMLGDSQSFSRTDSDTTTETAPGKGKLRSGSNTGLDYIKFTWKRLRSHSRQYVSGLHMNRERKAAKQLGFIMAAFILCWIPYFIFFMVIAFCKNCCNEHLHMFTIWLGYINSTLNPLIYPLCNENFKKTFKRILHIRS

Histamine H4 receptor [10] = target: T1, Histamine H4 receptor (Mus musculus, UniProt Q91ZY2); assay: Antagonist activity at recombinant mouse histamine H4 receptor expressed in CHO-K1 cells assessed as inhibition of R-alpha-methylhistamine induced stimulation of [35S]-GTPgammaS binding by scintillation proximity assay; type: functional, cell membranes, Cell membrane
T1 sequence (Q91ZY2 whole entry): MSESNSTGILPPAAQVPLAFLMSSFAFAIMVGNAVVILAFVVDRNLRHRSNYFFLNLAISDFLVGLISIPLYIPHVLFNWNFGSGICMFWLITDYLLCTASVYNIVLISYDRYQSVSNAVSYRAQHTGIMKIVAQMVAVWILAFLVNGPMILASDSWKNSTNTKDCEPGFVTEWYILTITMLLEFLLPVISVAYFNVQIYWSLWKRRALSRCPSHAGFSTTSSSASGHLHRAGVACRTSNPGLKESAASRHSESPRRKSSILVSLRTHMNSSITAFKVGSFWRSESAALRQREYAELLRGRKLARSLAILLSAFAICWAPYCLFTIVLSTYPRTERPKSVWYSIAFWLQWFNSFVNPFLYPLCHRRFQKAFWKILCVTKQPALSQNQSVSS
Procedure, shortened: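 GTPγ35S binding on recombinant mouse H4R, run by an outside contractor. R-α-methylhistamine served as reference agonist and thioperamide as reference antagonist.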

Activity (Histamine H3 receptor): inactive
Cmax [4]: 180 ng/mL
Tmax [5]: 30 min
AUC at 24 h [6]: 5400 ng·h/mL
pIC50 (Histamine H4 receptor [8]): 7.55
Activity [9]: inactive
pIC50 (Histamine H4 receptor [10]): 6.16
Compound: CNC1CN(c2nc3ncc(Br)cc3n3nnnc23)C1
Activity (Mus musculus [1]): Active
Activity (Mus musculus [2]): Active
Activity (Mus musculus [3]): Active
Activity (Mus musculus [7]): Active
